Legend:
[1] = biological target: CDC7/DBF4 (Cell division cycle 7-related protein kinase/Activator of S phase kinase) (Homo sapiens, UniProt O00311); assay: Inhibition of recombinant human Cdc7 (1 to 574 residues)/human N-terminal GST-tagged ASK (1 to 674 residues) expressed in baculovirus expression system using FITC-labeled MCM2 peptide as substrate measured after 5 hrs in presence of 5 uM ATP
In short: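 Cdc7 enzymatic assay with 5 µM ATP. IC50 values are the mean of duplicate measurements.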

[2] = Stability in human liver microsomes assessed as compound remaining at 1 uM in presence of NADPH after 30 mins by LC-MS/MS analysis; format: ADME, microsome; details: read-out: Stability
In short: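 Human liver microsomes are incubated with compound for 30 min. The read-out is the percentage of parent compound remaining.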

[3] = biological target: CDC7/DBF4 (Cell division cycle 7-related protein kinase/Activator of S phase kinase) (Homo sapiens) (UniProt Q9UBU7+O00311); assay: Ratio of IC50 for recombinant human Cdc7 (1 to 574 residues)/human N-terminal GST-tagged ASK (1 to 674 residues) expressed in baculovirus expression system in presence of […] to IC50 for recombinant human Cdc7 (1 to 574 residues)/human N-terminal GST-tagged ASK (1 to 674 residues) expressed in baculovirus expression system in presence of 5 uM ATP
[4] = Stability of the compound under basic condition; format: physicochemical
[5] = species on record: Mus musculus; assay: Stability in mouse liver microsomes assessed as compound remaining at 1 uM in presence of NADPH after 30 mins by LC-MS/MS analysis
[6] = Stability of the compound in 50% KOH; format: physicochemical

SMILES | IC50 [1] [nM] | also measured
CCOC(=O)C1=C(Nc2ccccc2)O/C(=C\c2ccc(O)c(C)c2)C1=O | 1200 | 
O=C1C(C(=O)N2CCCCC2)=C(Nc2ccccc2)O/C1=C\c1c[nH]c2ncccc12 | 890 | 
CCOC(=O)C1=C(Nc2ccccc2)S/C(=C\c2c[nH]c3ncccc23)C1=O | > 10000 | 
CCNC(=O)C1=C(Nc2ccccc2)O/C(=C\c2c[nH]c3ncccc23)C1=O | 1600 | 
NC(=O)C1=C(Nc2ccccc2)O/C(=C\c2c[nH]c3ncccc23)C1=O | > 10000 | 
CCOC(=O)C1=C(Nc2ccccc2)O/C(=C\c2c[nH]c3ncc(Cl)cc23)C1=O | 44 | 
CCOC(=O)C1=C(Nc2ccccc2)O/C(=C\c2ccc3c(c2)OCO3)C1=O | 3200 | 

Now those with a lower IC50 [1], led by results:

IC50 [1] [nM] | SMILES | also measured
9.9 | O=C(O)C1=C(Nc2ccccc2)O/C(=C\c2c[nH]c3ncccc23)C1=O | 
4.9 | CCOC(=O)C1=C(Nc2ccc(OC)cc2)O/C(=C\c2c[nH]c3ncccc23)C1=O | remaining at 0.5 h, 1 µM [2]: 33%
4.3 | CCOC(=O)C1=C(Nc2ccc(F)cc2)O/C(=C\c2c[nH]c3ncccc23)C1=O | remaining at 0.5 h, 1 µM [2]: 52%
3.3 to 3.8 | CCOC(=O)C1=C(Nc2ccccc2)O/C(=C\c2c[nH]c3ncccc23)C1=O | Ratio IC50 [3]: 21; Stability [4]: Stable; remaining at 0.5 h, 1 µM [2]: 23%; remaining at 0.5 h, 1 µM [5]: 7.9%; Stability [6]: Unstable

— ChEMBL document CHEMBL4011589, “Discovery of novel furanone derivatives as potent Cdc7 kinase inhibitors” (Eur J Med Chem, 2017)
